Experimental data as given in ChEMBL document CHEMBL3627681, “Synthesis and biological evaluation of 1,3-diaryl pyrazole derivatives as potential antibacterial and anti-inflammatory agents” (2015).
Values after ≈ are worked out from the molar mass of the structure shown.

What was measured:
[1] = tested on: Pseudomonas aeruginosa; assay: Antibacterial activity against Pseudomonas aeruginosa 2742 after 24 hrs by two-fold serial dilution method; format: functional; details: Pseudomonas aeruginosa, 2742, 24 h
Method in brief: (§1)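 Broth microdilution in Mueller-Hinton broth over final concentrations of 64–0.5. Bacteria were grown to mid-log phase and diluted 1000-fold, then inoculated at 10⁵ CFU/mL. Compounds were dissolved in DMSO, with final DMSO at most 0.05%. Plates were incubated 24 h at 37 °C and growth read as absorbance at 650 nm. MIC is the concentration giving complete growth inhibition. Three independent runs.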

[2] = tested on: Escherichia coli; assay: Antibacterial activity against Escherichia coli KCTC 1924 after 24 hrs by two-fold serial dilution method; format: functional; details: KCTC 1924, 24 h; method in brief: as §1
[3] = tested on: Staphylococcus aureus; assay: Ratio of norfloxacin MIC to compound MIC for methicillin-resistant Staphylococcus aureus CCARM 3506 after 24 hrs by two-fold serial dilution method; format: functional
[4] = tested on: Staphylococcus aureus; assay: Antibacterial activity against methicillin-resistant Staphylococcus aureus CCARM 3506 after 24 hrs by two-fold serial dilution method; format: functional; details: CCARM 3506, 24 h
Method in brief: (§2)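 Broth microdilution in Mueller-Hinton broth. Bacteria grown to mid-log phase, diluted 1000-fold, and inoculated at 10⁵ CFU/mL. Test compounds in DMSO, final DMSO not above 0.05%, final concentrations 64-0.5 µg/mL. Incubation 24 h at 37 °C, growth read as absorbance at 650 nm. MIC taken as the lowest concentration giving complete growth inhibition. Run three times.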

[5] = tested on: Streptococcus mutans; assay: Antibacterial activity against Streptococcus mutans 3065 after 24 hrs by two-fold serial dilution method; format: functional; details: Streptococcus mutans, 3065, 24 h; method in brief: as §1
[6] = tested on: Staphylococcus aureus; assay: Ratio of moxifloxacin MIC to compound MIC for quinolone-resistant Staphylococcus aureus CCARM 3519 after 24 hrs by two-fold serial dilution method; format: functional
[7] = tested on: Candida albicans; assay: Antifungal activity against Candida albicans 7535 by two-fold serial dilution method; format: functional
[8] = tested on: Staphylococcus aureus; assay: Antibacterial activity against quinolone-resistant Staphylococcus aureus CCARM 3519 after 24 hrs by two-fold serial dilution method; format: functional; details: CCARM 3519, 24 h; method in brief: as §2
[9] = tested on: Pseudomonas aeruginosa; assay: Antibacterial activity against Pseudomonas aeruginosa 2004 after 24 hrs by two-fold serial dilution method; format: functional; details: Pseudomonas aeruginosa, 2004, 24 h; method in brief: as §1
[10] = tested on: Staphylococcus aureus; assay: Antibacterial activity against Staphylococcus aureus RN4220 after 24 hrs by two-fold serial dilution method; format: functional; details: RN4220, 24 h; method in brief: as §2
[11] = tested on: Escherichia coli; assay: Antibacterial activity against Escherichia coli CCARM 1356 after 24 hrs by two-fold serial dilution method; format: functional; details: CCARM 1356, 24 h; method in brief: as §1
[12] = tested on: Staphylococcus aureus; assay: Antibacterial activity against methicillin-resistant Staphylococcus aureus CCARM 3167 after 24 hrs by two-fold serial dilution method; format: functional; details: CCARM 3167, 24 h; method in brief: as §2
[13] = tested on: Staphylococcus aureus; assay: Ratio of moxifloxacin MIC to compound MIC for quinolone-resistant Staphylococcus aureus CCARM 3505 after 24 hrs by two-fold serial dilution method; format: functional
[14] = tested on: Staphylococcus aureus; assay: Ratio of oxacillin MIC to compound MIC for methicillin-resistant Staphylococcus aureus CCARM 3506 after 24 hrs by two-fold serial dilution method; format: functional
[15] = tested on: Staphylococcus aureus; assay: Ratio of gatifloxacin MIC to compound MIC for quinolone-resistant Staphylococcus aureus CCARM 3505 after 24 hrs by two-fold serial dilution method; format: functional
[16] = tested on: Staphylococcus aureus; assay: Ratio of gatifloxacin MIC to compound MIC for quinolone-resistant Staphylococcus aureus CCARM 3519 after 24 hrs by two-fold serial dilution method; format: functional
[17] = tested on: Staphylococcus aureus; assay: Antibacterial activity against Staphylococcus aureus 209 after 24 hrs by two-fold serial dilution method; format: functional; details: Staphylococcus aureus, 209, 24 h; method in brief: as §2
[18] = tested on: Mus musculus; assay: Antiinflammatory activity in mouse assessed as inhibition of xylene-induced ear edema at 50 mg/kg, ip administered 30 mins before xylene challenge relative to control; format: functional
Method in brief: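 Mice received compound freshly dissolved in DMSO, 50 mg/kg ip at 0.05 mL/20 g body weight; vehicle controls got DMSO alone. After 30 min, 20 µL xylene was applied to the right ear. After a further 30 min, 7 mm plugs were cut from treated and untreated ears and edema taken as their weight difference. Result is % edema reduction versus vehicle controls.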

[19] = tested on: Staphylococcus aureus; assay: Antibacterial activity against quinolone-resistant Staphylococcus aureus CCARM 3505 after 24 hrs by two-fold serial dilution method; format: functional; details: CCARM 3505, 24 h; method in brief: as §2
[20] = tested on: Staphylococcus aureus; assay: Antibacterial activity against Staphylococcus aureus 503 after 24 hrs by two-fold serial dilution method; format: functional; details: Staphylococcus aureus, 503, 24 h; method in brief: as §2
[21] = tested on: Escherichia coli; assay: Ratio of gatifloxacin MIC to compound MIC for Escherichia coli CCARM 1356 after 24 hrs by two-fold serial dilution method; format: functional
[22] = tested on: Salmonella typhimurium; assay: Antibacterial activity against Salmonella typhimurium 2421 after 24 hrs by two-fold serial dilution method; format: functional, Salmonella enterica subsp. enterica serovar Typhimurium; details: Salmonella enterica, 2421, 24 h; method in brief: as §1
[23] = tested on: Escherichia coli; assay: Ratio of moxifloxacin MIC to compound MIC for Escherichia coli CCARM 1356 after 24 hrs by two-fold serial dilution method; format: functional

| Structure (SMILES) | MIC [1] | MIC [2] | MIC [4] | MIC [5] | Ratio [6] | MIC [7] | MIC [8] | MIC [9] | MIC [10] | MIC [11] | MIC [12] | Ratio [13] | Ratio [15] | Ratio [16] | MIC [17] | inhibition in vivo at 50 mg/kg [18] | MIC [19] | MIC [20] | MIC [22] | Ratio [23] | also measured |
| --- | --- | --- | --- | --- | --- | --- | --- | --- | --- | --- | --- | --- | --- | --- | --- | --- | --- | --- | --- | --- | --- |
| N=C(N)N/N=C/c1cn(-c2ccc([N+](=O)[O-])cc2[N+](=O)[O-])nc1-c1cccc(Cl)c1 | > 64 µg/mL | 2 µg/mL (≈ 4.66 µM) | 1 µg/mL (≈ 2.33 µM) | 4 µg/mL (≈ 9.33 µM) | 2 | 1 µg/mL (≈ 2.33 µM) | 2 µg/mL (≈ 4.66 µM) | > 64 µg/mL | 1 µg/mL (≈ 2.33 µM) | 4 µg/mL (≈ 9.33 µM) | 2 µg/mL (≈ 4.66 µM) | 2 | 4 | 2 | 2 µg/mL (≈ 4.66 µM) | 82.4% | 2 µg/mL (≈ 4.66 µM) | 2 µg/mL (≈ 4.66 µM) | 4 µg/mL (≈ 9.33 µM) |  | Ratio [3]: 4; Ratio [14]: 64; Ratio [21]: 4 |
| COc1ccc(-c2nn(-c3ccc([N+](=O)[O-])cc3[N+](=O)[O-])cc2/C=N/NC(=N)N)cc1 | > 64 µg/mL | 4 µg/mL (≈ 9.43 µM) | 2 µg/mL (≈ 4.71 µM) | 8 µg/mL (≈ 18.9 µM) |  | 2 µg/mL (≈ 4.71 µM) | 4 µg/mL (≈ 9.43 µM) | > 64 µg/mL | 4 µg/mL (≈ 9.43 µM) | 8 µg/mL (≈ 18.9 µM) | 4 µg/mL (≈ 9.43 µM) |  |  |  | 4 µg/mL (≈ 9.43 µM) | 86.5% | 4 µg/mL (≈ 9.43 µM) | 4 µg/mL (≈ 9.43 µM) | 8 µg/mL (≈ 18.9 µM) | 16 |  |
| N=C(N)N/N=C/c1cn(-c2ccc([N+](=O)[O-])cc2[N+](=O)[O-])nc1-c1ccc(F)cc1 | > 64 µg/mL | 4 µg/mL (≈ 9.7 µM) | 4 µg/mL (≈ 9.7 µM) | 8 µg/mL (≈ 19.4 µM) |  | 2 µg/mL (≈ 4.85 µM) | 4 µg/mL (≈ 9.7 µM) | > 64 µg/mL | 4 µg/mL (≈ 9.7 µM) | 8 µg/mL (≈ 19.4 µM) | 4 µg/mL (≈ 9.7 µM) |  |  |  | 4 µg/mL (≈ 9.7 µM) | 61.9% | 4 µg/mL (≈ 9.7 µM) | 4 µg/mL (≈ 9.7 µM) | 8 µg/mL (≈ 19.4 µM) | 16 |  |
| N=C(N)N/N=C/c1cn(-c2ccc([N+](=O)[O-])cc2[N+](=O)[O-])nc1-c1ccc(Cl)cc1 | > 64 µg/mL | 2 µg/mL (≈ 4.66 µM) | 2 µg/mL (≈ 4.66 µM) | 4 µg/mL (≈ 9.33 µM) | 2 | 2 µg/mL (≈ 4.66 µM) | 2 µg/mL (≈ 4.66 µM) | > 64 µg/mL | 2 µg/mL (≈ 4.66 µM) | 8 µg/mL (≈ 18.7 µM) | 2 µg/mL (≈ 4.66 µM) | 2 | 4 | 2 | 2 µg/mL (≈ 4.66 µM) | 71.5% | 2 µg/mL (≈ 4.66 µM) | 2 µg/mL (≈ 4.66 µM) | 4 µg/mL (≈ 9.33 µM) | 16 |  |
| Cc1ccc(-c2nn(-c3ccccc3)cc2/C=N/NC(=N)N)cc1 | 32 µg/mL (≈ 101 µM) | 2 µg/mL (≈ 6.28 µM) | 2 µg/mL (≈ 6.28 µM) | 8 µg/mL (≈ 25.1 µM) |  | 2 µg/mL (≈ 6.28 µM) | 4 µg/mL (≈ 12.6 µM) | 16 µg/mL (≈ 50.3 µM) | 2 µg/mL (≈ 6.28 µM) | 8 µg/mL (≈ 25.1 µM) | 2 µg/mL (≈ 6.28 µM) |  |  |  | 4 µg/mL (≈ 12.6 µM) | 86.5% | 4 µg/mL (≈ 12.6 µM) | 4 µg/mL (≈ 12.6 µM) | 8 µg/mL (≈ 25.1 µM) | 16 |  |
| Cc1ccc(-c2nn(-c3ccc([N+](=O)[O-])cc3[N+](=O)[O-])cc2/C=N/NC(=N)N)cc1 | > 64 µg/mL | 2 µg/mL (≈ 4.9 µM) | 2 µg/mL (≈ 4.9 µM) | 4 µg/mL (≈ 9.79 µM) | 2 | 2 µg/mL (≈ 4.9 µM) | 2 µg/mL (≈ 4.9 µM) | > 64 µg/mL | 2 µg/mL (≈ 4.9 µM) | 4 µg/mL (≈ 9.79 µM) | 2 µg/mL (≈ 4.9 µM) | 2 |  | 2 | 2 µg/mL (≈ 4.9 µM) | 87.4% | 2 µg/mL (≈ 4.9 µM) | 2 µg/mL (≈ 4.9 µM) | 4 µg/mL (≈ 9.79 µM) |  |  |
